Data taken from ChEMBL document CHEMBL1140405, “6-Acylamino-2-aminoquinolines as potent melanin-concentrating hormone 1 receptor antagonists. Identification, structure-activity relationship, and investigation of binding mode” (J Med Chem, 2005).
pIC50: −log10 of the molar value. In brackets after ≈: the same amount, converted by molar mass. Several values for one entry are separate records, joined by “and”; a condition that tells them apart may be missing. Equal values may be shown once.

Tests used:
[1] = target: T1, 5-hydroxytryptamine receptor 2C (Homo sapiens, UniProt P28335); assay: Inhibitory concentration against human 5-hydroxytryptamine 2C receptor expressed in CHO-K1 cells using [3H]mesulergine; assay type: cell-based
T1 sequence (P28335 whole entry): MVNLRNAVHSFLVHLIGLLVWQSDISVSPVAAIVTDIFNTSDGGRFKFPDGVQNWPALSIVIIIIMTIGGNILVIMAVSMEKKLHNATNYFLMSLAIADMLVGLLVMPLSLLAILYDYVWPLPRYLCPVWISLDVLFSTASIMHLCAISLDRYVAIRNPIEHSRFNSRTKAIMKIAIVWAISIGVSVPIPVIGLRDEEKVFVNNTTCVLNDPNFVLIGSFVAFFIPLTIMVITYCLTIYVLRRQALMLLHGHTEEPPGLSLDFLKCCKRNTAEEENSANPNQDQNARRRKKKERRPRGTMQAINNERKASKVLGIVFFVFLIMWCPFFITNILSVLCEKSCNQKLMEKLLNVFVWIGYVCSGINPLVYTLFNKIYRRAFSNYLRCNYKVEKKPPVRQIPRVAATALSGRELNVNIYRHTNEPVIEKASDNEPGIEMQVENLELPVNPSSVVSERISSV
How it was run: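 SPA competition binding on purchased membranes from CHO-K1 cells expressing h5-HT2c (4 μg/well), with YSi-WGA beads (0.4 mg/well) and [3H]mesulergine tracer, across various test-compound concentrations. Buffer is 50 mM Tris pH 7.7, 50 mM MgCl2 and 0.1% pargyline. Nonspecific binding uses 1 μM cold mesulergine. IC50 is taken by nonlinear regression.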

[2] = target: Melanin-concentrating hormone receptor 2 (Homo sapiens, UniProt Q969V1); assay: Displacement of 30 pM [125I]-MCH from human MCH2R expressed in CHO-K1 in whole-cell binding assay
Sequence of Melanin-concentrating hormone receptor 2 (Q969V1 whole entry): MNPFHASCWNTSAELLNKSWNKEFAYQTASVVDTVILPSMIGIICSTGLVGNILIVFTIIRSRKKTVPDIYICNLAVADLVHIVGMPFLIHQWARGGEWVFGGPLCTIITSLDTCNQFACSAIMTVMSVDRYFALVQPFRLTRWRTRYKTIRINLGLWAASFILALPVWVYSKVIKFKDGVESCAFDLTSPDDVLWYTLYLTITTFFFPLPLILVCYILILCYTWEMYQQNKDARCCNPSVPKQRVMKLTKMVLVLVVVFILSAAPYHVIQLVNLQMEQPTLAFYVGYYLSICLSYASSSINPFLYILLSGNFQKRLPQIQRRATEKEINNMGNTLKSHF

[3] = target: Melanin-concentrating hormone receptor 1 (Homo sapiens, UniProt Q99705); assay: Displacement of 150p M [125I]MCH from human MCH1R expressed in CHO-K1 cells at 10 uM; assay type: cell-based
Sequence of Melanin-concentrating hormone receptor 1 (Q99705 whole entry): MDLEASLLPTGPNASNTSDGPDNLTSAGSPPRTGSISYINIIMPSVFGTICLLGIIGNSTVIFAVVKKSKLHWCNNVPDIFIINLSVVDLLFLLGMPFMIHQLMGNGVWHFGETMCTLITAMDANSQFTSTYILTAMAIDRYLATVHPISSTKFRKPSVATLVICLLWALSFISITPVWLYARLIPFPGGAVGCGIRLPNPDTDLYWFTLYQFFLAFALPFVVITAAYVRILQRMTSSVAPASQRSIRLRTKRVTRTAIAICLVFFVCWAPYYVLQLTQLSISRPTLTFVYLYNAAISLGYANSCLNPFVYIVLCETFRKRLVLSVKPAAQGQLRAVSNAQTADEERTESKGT

[4] = Solubility was determined by addition of 10 mM DMSO solution of test compound to PBS (pH 7) until opalescence
[5] = target: T2, Muscarinic acetylcholine receptor M1 (Homo sapiens, UniProt P11229); assay: Inhibitory concentration against muscarinic acetylcholine receptor M1
T2 sequence (P11229 whole entry): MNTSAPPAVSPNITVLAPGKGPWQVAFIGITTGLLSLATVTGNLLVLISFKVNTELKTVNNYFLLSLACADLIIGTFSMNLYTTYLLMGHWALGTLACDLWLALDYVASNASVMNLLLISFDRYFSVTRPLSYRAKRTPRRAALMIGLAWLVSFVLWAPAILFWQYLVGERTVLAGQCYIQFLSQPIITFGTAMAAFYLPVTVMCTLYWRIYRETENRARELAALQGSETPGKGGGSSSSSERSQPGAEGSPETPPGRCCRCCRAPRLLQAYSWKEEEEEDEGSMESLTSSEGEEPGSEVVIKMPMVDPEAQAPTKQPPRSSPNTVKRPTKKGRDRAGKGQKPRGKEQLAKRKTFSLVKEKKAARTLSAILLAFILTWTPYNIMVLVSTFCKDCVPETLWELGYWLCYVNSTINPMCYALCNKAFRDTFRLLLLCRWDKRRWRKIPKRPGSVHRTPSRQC

[6] = target: Histamine H1 receptor (Homo sapiens, UniProt P35367); assay: Inhibitory concentration against histamine H1 receptor
Sequence of Histamine H1 receptor (P35367 whole entry): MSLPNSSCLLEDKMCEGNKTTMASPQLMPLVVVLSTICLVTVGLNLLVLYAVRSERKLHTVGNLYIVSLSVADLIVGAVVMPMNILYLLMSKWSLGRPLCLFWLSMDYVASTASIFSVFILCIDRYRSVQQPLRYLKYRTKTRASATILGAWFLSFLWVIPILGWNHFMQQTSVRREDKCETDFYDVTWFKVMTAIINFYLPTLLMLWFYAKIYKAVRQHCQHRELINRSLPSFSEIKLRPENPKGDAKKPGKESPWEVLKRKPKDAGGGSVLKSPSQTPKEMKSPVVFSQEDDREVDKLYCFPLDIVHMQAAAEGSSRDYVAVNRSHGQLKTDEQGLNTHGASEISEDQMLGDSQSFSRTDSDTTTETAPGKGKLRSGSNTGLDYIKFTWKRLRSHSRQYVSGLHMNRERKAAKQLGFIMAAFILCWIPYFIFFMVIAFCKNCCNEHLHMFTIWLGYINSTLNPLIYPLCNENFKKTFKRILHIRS

[7] = target: D(1A) dopamine receptor (Homo sapiens, UniProt P21728); assay: Inhibitory concentration against dopamine receptor D1
Sequence of D(1A) dopamine receptor (P21728 whole entry): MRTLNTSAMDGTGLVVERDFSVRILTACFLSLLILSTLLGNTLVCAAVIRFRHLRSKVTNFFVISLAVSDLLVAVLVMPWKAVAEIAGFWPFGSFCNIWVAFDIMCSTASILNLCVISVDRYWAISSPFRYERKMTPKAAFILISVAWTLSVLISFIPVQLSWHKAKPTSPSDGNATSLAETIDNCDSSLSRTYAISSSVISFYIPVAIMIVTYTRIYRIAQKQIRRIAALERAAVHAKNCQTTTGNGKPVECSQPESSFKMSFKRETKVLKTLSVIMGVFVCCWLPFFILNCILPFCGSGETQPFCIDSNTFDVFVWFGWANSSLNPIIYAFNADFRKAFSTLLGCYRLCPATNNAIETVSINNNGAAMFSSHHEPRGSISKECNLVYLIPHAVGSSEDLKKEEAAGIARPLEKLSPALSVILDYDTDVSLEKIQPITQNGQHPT

[8] = target: 5-hydroxytryptamine receptor 2A (Homo sapiens, UniProt P28223); assay: Inhibitory concentration against 5-hydroxytryptamine 2A receptor
Sequence of 5-hydroxytryptamine receptor 2A (P28223 whole entry): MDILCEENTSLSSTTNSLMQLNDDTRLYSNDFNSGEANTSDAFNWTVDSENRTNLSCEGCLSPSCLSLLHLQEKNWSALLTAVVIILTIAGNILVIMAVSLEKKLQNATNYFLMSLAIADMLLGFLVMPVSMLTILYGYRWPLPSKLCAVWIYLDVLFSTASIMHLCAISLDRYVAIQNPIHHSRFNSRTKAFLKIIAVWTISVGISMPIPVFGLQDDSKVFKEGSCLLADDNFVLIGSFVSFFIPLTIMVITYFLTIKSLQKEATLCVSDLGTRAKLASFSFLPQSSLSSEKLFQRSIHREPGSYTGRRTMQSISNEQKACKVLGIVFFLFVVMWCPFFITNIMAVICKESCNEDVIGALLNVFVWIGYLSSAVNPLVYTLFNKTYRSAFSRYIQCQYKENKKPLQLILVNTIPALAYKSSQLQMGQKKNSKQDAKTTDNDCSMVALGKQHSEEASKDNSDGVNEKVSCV

[9] = target: T3, Adrenergic receptor alpha-2 (Homo sapiens, UniProt P08913+P18825+P18089); assay: Inhibitory concentration against alpha-2 adrenergic receptor; assay type: protein assay
T3 sequence (P08913 whole entry): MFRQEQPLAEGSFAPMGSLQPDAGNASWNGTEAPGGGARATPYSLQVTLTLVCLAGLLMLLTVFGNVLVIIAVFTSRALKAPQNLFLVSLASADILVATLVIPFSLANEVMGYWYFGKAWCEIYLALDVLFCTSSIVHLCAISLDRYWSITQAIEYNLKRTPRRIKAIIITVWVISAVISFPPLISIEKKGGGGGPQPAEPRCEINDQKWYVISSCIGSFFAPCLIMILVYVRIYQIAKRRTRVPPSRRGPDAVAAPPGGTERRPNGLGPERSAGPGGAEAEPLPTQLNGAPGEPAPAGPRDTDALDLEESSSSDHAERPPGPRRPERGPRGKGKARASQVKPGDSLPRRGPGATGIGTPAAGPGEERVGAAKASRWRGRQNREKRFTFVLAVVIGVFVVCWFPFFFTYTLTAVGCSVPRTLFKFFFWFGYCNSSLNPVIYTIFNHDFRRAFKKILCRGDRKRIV
T3 sequence (P18825 whole entry): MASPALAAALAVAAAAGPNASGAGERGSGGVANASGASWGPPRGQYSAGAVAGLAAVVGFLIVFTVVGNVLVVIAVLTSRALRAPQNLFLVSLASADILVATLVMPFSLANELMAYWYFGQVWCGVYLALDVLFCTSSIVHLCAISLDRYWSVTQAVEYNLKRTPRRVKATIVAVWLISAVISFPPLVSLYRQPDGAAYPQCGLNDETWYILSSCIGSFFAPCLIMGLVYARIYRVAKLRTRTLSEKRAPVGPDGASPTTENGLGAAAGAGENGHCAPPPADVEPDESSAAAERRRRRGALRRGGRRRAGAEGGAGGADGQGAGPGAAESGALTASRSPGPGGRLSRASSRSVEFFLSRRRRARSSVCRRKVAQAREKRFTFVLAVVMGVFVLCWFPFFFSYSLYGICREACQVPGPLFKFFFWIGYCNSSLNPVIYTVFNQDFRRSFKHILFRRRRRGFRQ
T3 sequence (P18089 whole entry): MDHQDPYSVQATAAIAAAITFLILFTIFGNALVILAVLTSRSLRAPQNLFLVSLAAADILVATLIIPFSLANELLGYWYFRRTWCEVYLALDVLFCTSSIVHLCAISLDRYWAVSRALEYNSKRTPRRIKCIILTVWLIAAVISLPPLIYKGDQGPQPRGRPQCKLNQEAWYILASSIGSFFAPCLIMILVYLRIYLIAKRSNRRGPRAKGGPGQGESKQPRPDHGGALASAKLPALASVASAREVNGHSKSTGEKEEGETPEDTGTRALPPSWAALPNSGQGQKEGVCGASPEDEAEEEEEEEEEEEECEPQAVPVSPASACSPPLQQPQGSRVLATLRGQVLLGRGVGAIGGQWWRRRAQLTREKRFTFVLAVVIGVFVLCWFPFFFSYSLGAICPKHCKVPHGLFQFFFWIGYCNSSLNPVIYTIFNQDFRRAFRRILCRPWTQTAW

[10] = target: Histamine H2 receptor (Homo sapiens, UniProt P25021); assay: Inhibitory concentration against histamine H2 receptor
Sequence of Histamine H2 receptor (P25021 whole entry): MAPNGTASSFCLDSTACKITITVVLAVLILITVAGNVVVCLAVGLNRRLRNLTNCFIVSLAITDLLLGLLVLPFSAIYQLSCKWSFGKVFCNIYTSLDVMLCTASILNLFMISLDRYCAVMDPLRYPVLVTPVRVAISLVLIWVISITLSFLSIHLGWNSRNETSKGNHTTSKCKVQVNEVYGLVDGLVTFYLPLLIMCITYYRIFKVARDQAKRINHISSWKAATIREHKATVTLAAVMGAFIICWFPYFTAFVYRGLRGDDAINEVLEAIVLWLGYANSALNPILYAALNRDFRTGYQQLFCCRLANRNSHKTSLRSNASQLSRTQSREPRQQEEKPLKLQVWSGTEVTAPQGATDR

[11] = target: D(3) dopamine receptor (Homo sapiens, UniProt P35462); assay: Inhibitory concentration against dopamine receptor D3
Sequence of D(3) dopamine receptor (P35462 whole entry): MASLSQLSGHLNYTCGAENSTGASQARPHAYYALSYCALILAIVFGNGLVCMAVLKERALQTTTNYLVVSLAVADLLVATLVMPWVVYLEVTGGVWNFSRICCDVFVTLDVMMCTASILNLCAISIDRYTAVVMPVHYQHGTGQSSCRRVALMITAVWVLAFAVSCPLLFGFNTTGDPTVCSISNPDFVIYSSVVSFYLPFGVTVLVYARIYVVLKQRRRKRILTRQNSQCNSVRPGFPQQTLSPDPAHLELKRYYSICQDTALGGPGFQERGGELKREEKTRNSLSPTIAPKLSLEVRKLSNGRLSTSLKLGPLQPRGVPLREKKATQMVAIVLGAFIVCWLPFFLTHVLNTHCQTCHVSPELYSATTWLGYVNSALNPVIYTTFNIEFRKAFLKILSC

[12] = target: T4, Muscarinic acetylcholine receptor M2 (Homo sapiens, UniProt P08172); assay: Inhibitory concentration against muscarinic acetylcholine receptor M2
T4 sequence (P08172 whole entry): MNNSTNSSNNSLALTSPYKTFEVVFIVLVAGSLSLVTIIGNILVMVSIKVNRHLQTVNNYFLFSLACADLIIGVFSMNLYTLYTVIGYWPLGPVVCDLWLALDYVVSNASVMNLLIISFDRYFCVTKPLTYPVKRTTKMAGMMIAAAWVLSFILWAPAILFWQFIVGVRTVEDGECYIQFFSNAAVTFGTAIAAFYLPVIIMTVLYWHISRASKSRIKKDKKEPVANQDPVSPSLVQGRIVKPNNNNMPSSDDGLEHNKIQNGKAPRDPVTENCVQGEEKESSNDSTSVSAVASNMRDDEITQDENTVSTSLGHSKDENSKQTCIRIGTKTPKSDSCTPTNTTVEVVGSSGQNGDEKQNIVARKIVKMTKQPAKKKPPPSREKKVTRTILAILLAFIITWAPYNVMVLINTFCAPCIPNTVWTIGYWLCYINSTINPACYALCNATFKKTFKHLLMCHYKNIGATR

[13] = target: 5-hydroxytryptamine receptor 1B (Homo sapiens, UniProt P28222); assay: Inhibitory concentration against 5-hydroxytryptamine 1B receptor
Sequence of 5-hydroxytryptamine receptor 1B (P28222 whole entry): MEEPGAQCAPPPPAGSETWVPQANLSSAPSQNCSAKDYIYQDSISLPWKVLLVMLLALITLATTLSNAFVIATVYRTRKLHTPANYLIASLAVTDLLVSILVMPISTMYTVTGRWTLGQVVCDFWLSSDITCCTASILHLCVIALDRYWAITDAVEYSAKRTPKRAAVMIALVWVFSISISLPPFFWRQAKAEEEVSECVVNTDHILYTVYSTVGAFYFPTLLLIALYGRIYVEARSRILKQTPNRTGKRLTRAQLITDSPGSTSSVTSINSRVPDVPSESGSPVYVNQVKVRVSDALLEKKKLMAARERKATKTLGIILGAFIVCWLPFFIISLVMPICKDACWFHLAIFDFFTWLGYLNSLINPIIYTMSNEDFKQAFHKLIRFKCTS

[14] = target: Sodium-dependent dopamine transporter (Homo sapiens, UniProt Q01959); assay: Inhibitory concentration against dopamine transporter
Sequence of Sodium-dependent dopamine transporter (Q01959 whole entry): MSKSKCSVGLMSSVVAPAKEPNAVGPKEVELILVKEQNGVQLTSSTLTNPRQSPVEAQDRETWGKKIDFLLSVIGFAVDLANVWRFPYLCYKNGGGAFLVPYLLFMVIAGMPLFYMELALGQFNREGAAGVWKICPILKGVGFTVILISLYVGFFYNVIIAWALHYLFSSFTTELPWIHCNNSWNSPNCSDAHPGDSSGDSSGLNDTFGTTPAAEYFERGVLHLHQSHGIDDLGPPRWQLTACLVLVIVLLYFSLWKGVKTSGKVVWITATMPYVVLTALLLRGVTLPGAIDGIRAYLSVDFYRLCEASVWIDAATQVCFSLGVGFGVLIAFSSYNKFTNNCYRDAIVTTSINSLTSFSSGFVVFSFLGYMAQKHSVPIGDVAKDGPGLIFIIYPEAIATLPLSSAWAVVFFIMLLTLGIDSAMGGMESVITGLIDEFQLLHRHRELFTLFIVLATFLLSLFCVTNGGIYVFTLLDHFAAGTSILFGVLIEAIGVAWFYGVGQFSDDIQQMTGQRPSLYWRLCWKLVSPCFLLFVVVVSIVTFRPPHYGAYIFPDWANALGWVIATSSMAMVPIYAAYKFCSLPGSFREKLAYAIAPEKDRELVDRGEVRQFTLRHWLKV

Structure (SMILES)	pIC50 [1]	pIC50 [2]	also measured
Cc1cc(N2CCCNCC2)nc2ccc(NC(=O)/C=C/c3ccc(OC(F)(F)F)cc3)cc12	5.80	–	–
Cc1cc(N2CCC(N3CCCC3)CC2)nc2ccc(NC(=O)COc3ccc(OC(F)(F)F)cc3)cc12	–	5.20	–
CCOc1ccc(/C=C/C(=O)Nc2ccc3nc(N4CCN(C)CC4)cc(C)c3c2)cc1OC	–	–	inhibition [3]: 52%
Cc1cc(N2CCC(N)CC2)nc2ccc(NC(=O)COc3ccc(OC(F)(F)F)cc3)cc12	–	5.33	solubility kinetic ([4]; PBS): 150 µM (≈ 71.2 µg/mL)
Cc1cc(N2CCN(C)CC2)nc2ccc(NC(=O)COc3ccc(OC(F)(F)F)cc3)cc12	–	–	solubility kinetic ([4]; PBS): 120 µM (≈ 56.9 µg/mL)
Cc1cc(N(C)CCO)nc2ccc(NC(=O)COc3ccc(Cl)cc3Cl)cc12	5.23	< 5.00	solubility kinetic ([4]; PBS): 5 µM (≈ 2.17 µg/mL)
Cc1cc(OCCN(C)C)nc2ccc(NC(=O)COc3ccc(Cl)cc3Cl)cc12	5.59 and 5.60	5.06	pIC50 [5]: 5.77; pIC50 [6]: 5.46; pIC50 [7]: 5.12; pIC50 [8]: 6.21; pIC50 [9]: 6.60; pIC50 [10]: 6.06; pIC50 [11]: 8.89; pIC50 [12]: 5.35; pIC50 [13]: 6.70; pIC50 [14]: < 5.00
Cc1cc(N2CCN(C)CC2)nc2ccc(NC(=O)COc3ccc(Cl)cc3Cl)cc12	6.21	< 5.00	solubility kinetic ([4]; buffer): 25 µM (≈ 11.5 µg/mL)
CCN1CCN(c2cc(C)c3cc(NC(=O)c4cc(=O)c5ccccc5o4)ccc3n2)CC1	–	–	inhibition [3]: 71%
Cc1cc(N2CCOCC2)nc2ccc(NC(=O)COc3ccc(Cl)cc3Cl)cc12	–	–	solubility kinetic ([4]; PBS): 10 µM (≈ 4.46 µg/mL)
Cc1cc(NCCN(C)C)nc2ccc(NC(=O)/C=C/c3ccc(OC(F)(F)F)cc3)cc12	5.24	5.08	–
CCN1CCN(c2cc(C)c3cc(NC(=O)/C=C/c4ccccc4OC(C)C)ccc3n2)CC1	–	–	inhibition [3]: 41%
COc1ccc(OC)c(/C=C/C(=O)Nc2ccc3nc(N4CCN(C)CC4)cc(C)c3c2)c1	–	–	inhibition [3]: 47%
Cc1cc(N2CCNCC2)nc2ccc(NC(=O)COc3ccc(Cl)cc3Cl)cc12	5.70	5.43	solubility kinetic ([4]; buffer): 25 µM (≈ 11.1 µg/mL)
CNCCN(C)c1cc(C)c2cc(NC(=O)COc3ccc(Cl)cc3Cl)ccc2n1	6.11	–	solubility kinetic ([4]; buffer): 100 µM (≈ 44.7 µg/mL)
CC(=O)OCCN(C)c1cc(C)c2cc(NC(=O)COc3ccc(Cl)cc3Cl)ccc2n1	–	< 5.00	–
CCN1CCCC1CNc1cc(C)c2cc(NC(=O)COc3ccc(OC(F)(F)F)cc3)ccc2n1 (stereo not given)	5.33	< 5.00	–
Cc1cc(N2CCN(c3ncccn3)CC2)nc2ccc(NC(=O)COc3ccc(Cl)cc3Cl)cc12	–	–	inhibition [3]: 41%
Cc1cc(NC(C)CN(C)C)nc2ccc(NC(=O)/C=C/c3ccc(OC(F)(F)F)cc3)cc12 (stereo not given)	4.74	–	–
Cc1cc(N2CCOCC2)nc2ccc(NC(=O)COc3ccc(OC(F)(F)F)cc3)cc12	< 5.00	< 5.00	solubility kinetic ([4]; PBS): 25 µM (≈ 11.5 µg/mL)
CCN1CCN(c2cc(C)c3cc(NC(=O)c4ccc(OC)cc4)ccc3n2)CC1	–	–	inhibition [3]: 40%
Cc1cc(N(C)CCO)nc2ccc(NC(=O)/C=C/c3ccc(OC(F)(F)F)cc3)cc12	< 5.00	5.19	–
Cc1cc(NCCCN(C)C)nc2ccc(NC(=O)COc3ccc(OC(F)(F)F)cc3)cc12	5.40	5.15	–
Cc1cc(N(C)CCN(C)C)nc2ccc(NC(=O)COc3ccc(Cl)cc3Cl)cc12	–	5.35	solubility kinetic ([4]; PBS): 80 µM (≈ 36.9 µg/mL)
Cc1cc(N2CC3CC2CN3)nc2ccc(NC(=O)COc3ccc(OC(F)(F)F)cc3)cc12 (stereo not given)	–	5.17	solubility kinetic ([4]; PBS): 150 µM (≈ 70.9 µg/mL)
Cc1cc(N2CCNCC2)nc2ccc(NC(=O)/C=C/c3ccc(OC(F)(F)F)cc3)cc12	5.96	< 5.00	solubility kinetic ([4]; buffer): 25 µM (≈ 11.4 µg/mL)
